According to article PMC10099142 (ACS Omega, 2023):
Read-outs that look alike come from different tables or passages of the source.

Columns and labels:
Type in all cases: cell-based
[1] = system: human lung adenocarcinoma (A549); assay: MTT assay, antiproliferative activity, A549
In short: (§1)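 A549 cells are grown in DMEM and MDA-MB-231 cells in MEM, both with FBS and antibiotics, at 37 °C in humidified 5% CO2, then trypsinized. Cells are seeded at 5 × 10^3 per well and grown to confluency. They are exposed to a range of test compound concentrations for 24 h or 72 h, with 5-fluorouracil as reference. Medium is removed, MTT is added for 3 h, and formazan is dissolved in DMSO. A570 is read and percentage cell death is calculated.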

[2] = system: human breast adenocarcinoma (MDA-MB-231); assay: MTT assay, antiproliferative activity, MDA-MB-231
In short: as §1

[3] = system: 3T3-L1, a fibroblast cell line; assay: Screening of toxicity in normal cell line; conditions: Mus musculus, 3T3-L1, 72 h, read-out: IC50 3T3-L1 72 h
In short: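 3T3-L1 fibroblasts are kept in DMEM with 5% FBS and antibiotics at 37 °C in humidified 5% CO2. They are seeded at 5 × 10^3 per well and grown to confluency, then treated with a range of test compound concentrations. MTT is added for 3 h after removing the medium, and formazan is dissolved in DMSO. A570 is read and percentage cell death is calculated.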

How did the IC50 ([1]; A549, 24 h, read-out: IC50 A549 24 h) turn out when `O=c1[nH]cc(F)c(=O)[nH]1` [5-fluorouracil] was run?
The IC50 was 747 ± 0.13 µM.

What about the IC50 ([1]; A549, 72 h, read-out: IC50 A549 72 h) of the same molecule?
Its IC50 is 17 ± 0.41 µM.

And the IC50 ([2]; MDA-MB-231, 24 h, read-out: IC50 MDA-MB-231 24 h)?
The IC50 was 885 ± 0.76 µM.

And the IC50 ([2]; MDA-MB-231, 72 h, read-out: IC50 MDA-MB-231 72 h)?
The IC50 was 29.01 ± 0.01 µM.

What about the IC50 [3] of the same molecule?
The IC50 was 41.4 ± 1.05 µM.
